# Efflux pump mplx – antifungal efflux pump inhibition, Nile Red retention; S. cerevisiae Candida pump triplex; inhibition, % at 10 µM; hit rate 0.44% among 330,000;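 active means plate passing quality check with inhibition over a set limit, or well fluorescence over plate mean plus 4 SD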;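 further: Nile Red retained in pooled yeast measured as flow cytometry median fluorescence; 0% = buffer negative control and 100% = Enniatin B positive control; higher means more Nile Red kept so more efflux inhibition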
# TAG inh – triacylglycerol accumulation inhibition; H9c2 cells, Nile Red lipid (TAG) fluorescence; cells loaded with 200 µM oleic acid; inhibition, % at 12.5 µM; hit rate 0.66% among 230,000;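 active means pattern-corrected inhibition of lipid staining of at least 50% with the nuclear-stain viability signal not falling by more than 50%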;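 further: 0% = DMSO wells and 100% = triacsin C control wells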
# TbMetRS inhib – Trypanosoma brucei MetRS inhibition | purified T. brucei MetRS, ATP depletion, Kinase-Glo luminescence | inhibition, % at 11.9 µM | hit rate 0.4% among 360,000 | AID 624268;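 active means inhibition above a per-plate cutoff of the control wells' mean inhibition plus 3 SD, cut at about 5.5% in these data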;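 further: 0% = DMSO wells median and 100% = median of wells with control inhibitor compound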
#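 Material: parasite MetRS enzyme / Replication: singlicate, one well per compound / Signal: luminescence of leftover ATP / Schedule: 2 h aminoacylation at 25 °C after 15 min preincubation / Medium: HEPES-MgCl2-KCl buffer plus DTT, spermine, BSA, pyrophosphatase / Doses: 11.9 µM single point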
# SMARCA2 activ – activators of SMARCA2 function | MG213 cells, MMTV-luciferase reporter, dexamethasone, overnight | activation, % at 9.1 µM | hit rate 1% among 370,000; in the data active means activation above about 7.8%;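 further: 0% = vehicle wells and 100% = reference activator wells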
# AHR act – activates the human aryl hydrocarbon receptor | activation, % at 5 µM | AID 2796 | AHR-responsive luciferase reporter cells, luminescence | hit rate 2.5% among 320,000 | P35869; in the data active means activation above about 47%;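 further: 0% = vehicle wells and 100% = reference agonist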
# SMARCA2 conf – SMARCA2 activation, confirmation screen. MG213 cells, MMTV-luciferase with dexamethasone, luminescence, overnight; MG213 cells expressing E1A, Rb sequestered; DMSO wells 0%, reference activator 100%. hit rate 30% among 3,500. shares compounds with SMARCA2 activ. AID 652260. activation, % at 9.1 µM;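 active means activation above its plate's cutoff, the mean activation of tested wells plus 3 SD, cut at about 7.9% in these data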
# VP16 Luc act – GAL4-VP16 reporter activation counter-screen; shares compounds with SMARCA2 activ; hit rate 41% among 3,500; AID 686939; activation, % at 9.1 µM; HEK293 GAL4-VP16 pG5luc reporter, luciferase luminescence; scaled: DMSO wells 0%, SAHA wells 100%;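 active means activation above the solvent-only control well mean plus 3 SD, averaged across control plates, cut at about 5.2% in these data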
# The depositor's hits bear a star; . = not tested or not shown. Rows were chosen to be rich in hits. Some 4.1% of all compounds tested hit in one or more screens of this group.
SMILES,Efflux pump mplx,TAG inh,TbMetRS inhib,SMARCA2 activ,AHR act,SMARCA2 conf,VP16 Luc act
Cc1ccc2nc(-c3ccc(NC(=O)CNC4CC4)cc3)sc2c1,.,9,-1,11*,.,8.5*,10*
COc1cc(/C=C/c2ccc3cccc(O)c3n2)cc(Br)c1OC,0,.,-1,8.4*,-2,-13,34*
COc1cccc(C(=O)Nc2ccc3[nH]ncc3c2)c1,0,3,-2,9.4*,52*,8.9*,15*
O=C(c1cccnc1Cl)N1CCOCC1,0,-4,0,-1,-1,.,.
OC(CCN1CCCCC1)(c1ccccc1)C1CC2C=CC1C2 (stereo not drawn),.,.,.,-3,.,.,.
COc1ccc(-c2csc3nc(-c4cccnc4)nc(Cl)c23)cc1OC,0,-7,-1,-6,-13,.,.
CCC(=O)Nc1cccc(NC(=S)NC(=O)c2cc3ccccc3o2)c1,0,-6,0,12*,9,-2,15*
CC1(C)CC(=O)C=C(Nc2ccccc2NC(=O)c2cc(Cl)ccc2F)C1,.,.,.,9.2*,.,7,-1
CCNc1c([N+](=O)[O-])c(=O)n(CC)c2ccccc12,0,7,0,-2,2,.,.
CCN1CCc2nc(NC(=O)c3ccc4c(c3)OCCO4)sc2C1,0,7,0,8.7*,19,7,11*
NS(=O)(=O)c1ccc2nc(NC(=O)c3ccc(Br)o3)sc2c1,0,5,0,8.3*,5,1,4
Cc1cccc(OCc2nc(C#N)c(NCc3ccc4c(c3)OCO4)o2)c1,0,-10,0,-1,8,.,.
COc1ccc(C)cc1Nc1nc(-c2ccccc2O)nc2ccccc12,0,.,0,-3,19,.,.
COc1ccc(-c2cn3cc(C(=O)NN)ccc3n2)cc1,0,2,0,11*,55*,8.8*,5.4*
COc1ccccc1CCn1cnc(-c2ccccc2)c1CC(C)C,.,.,.,-8,.,.,.
O=c1cc(-c2ccc(O)cc2)oc2ccccc12,0,.,0,9.0*,2,12*,9.0*
O=S(=O)(Cc1ccccc1Cl)CC(O)COc1ccccc1Cl (stereo not drawn),0,-13,-1,8.4*,-1,-4,2
CCN(C(=O)COC(=O)c1c(-c2ccccc2)noc1C)C1CCS(=O)(=O)C1 (stereo not drawn),0,-15,-1,8.6*,2,-3,1
COC(=O)[C@]12C[C@H](CC(=O)NCc3ccc(C)o3)C(=O)N(Cc3ccc(Cl)cc3Cl)C1=C[C@H](C(C)(C)C)O[C@@H]2C,.,.,.,-4,.,.,.
CCc1nnn2c1Cn1c3ccccc3c(=O)n1[C@@H](C(C)C)C2,.,.,.,-1,.,.,.
CCOC(=O)/C(C#N)=C/c1c(Oc2cc(C)cc(C)c2)nc2ccccn2c1=O,0,.,0,8.2*,-1,-3,0
O=C(Nc1ccccc1)NC1CCCCCCC1,0,-3,0,12*,3,5,4
Cc1cccc(NC(=O)Nc2nnc(N3CCCCC3C)s2)c1C (stereo not drawn),0,16,0,8.0*,4,-2,2
Cn1cccc1/C=C1\SC(=Nc2cccc(O)c2)NC1=O,0,7,0,9.9*,-1,10*,11*
COC(=O)[C@]12C[C@H](CC(=O)NCCC(C)C)C(=O)N(Cc3ccccc3)C1=C[C@H](COCc1ccccc1)O[C@@H]2C,.,.,.,-2,.,.,.
COc1ccc(C(=O)N/N=C(\C)Cn2cnc([N+](=O)[O-])n2)cc1,0,.,0,13*,18,1,0
O=C(N/N=C/C(Br)=C/c1ccccc1)C1CC1,0,-10,0,9.6*,32,10*,5.6*
